# Test results published in ChEMBL document CHEMBL1155885, “Discovery and optimization of pyridazinone non-nucleoside inhibitors of HIV-1 reverse transcriptase” (Bioorg Med Chem Lett, 2008).
# pEC50, pIC50, pKd: −log10 of the molar value.
# Legend:
# [1] = biological target: T1, Human immunodeficiency virus type 1 reverse transcriptase (Human immunodeficiency virus 1, UniProt Q72547); test: Inhibition of HIV1 wild-type reverse transcriptase by scintillation counting assay
# [2] = biological target: Human immunodeficiency virus type 1 reverse transcriptase (Human immunodeficiency virus 1, UniProt Q72547, K103N); test: Inhibition of HIV1 reverse transcriptase K103N mutant by scintillation counting assay
# Cytochrome P450 3A4 = Cytochrome P450 3A4 (Homo sapiens, UniProt P08684); test: Inhibition of recombinant CYP3A4; format: ADME
# Chain of Cytochrome P450 3A4 (P08684 whole entry): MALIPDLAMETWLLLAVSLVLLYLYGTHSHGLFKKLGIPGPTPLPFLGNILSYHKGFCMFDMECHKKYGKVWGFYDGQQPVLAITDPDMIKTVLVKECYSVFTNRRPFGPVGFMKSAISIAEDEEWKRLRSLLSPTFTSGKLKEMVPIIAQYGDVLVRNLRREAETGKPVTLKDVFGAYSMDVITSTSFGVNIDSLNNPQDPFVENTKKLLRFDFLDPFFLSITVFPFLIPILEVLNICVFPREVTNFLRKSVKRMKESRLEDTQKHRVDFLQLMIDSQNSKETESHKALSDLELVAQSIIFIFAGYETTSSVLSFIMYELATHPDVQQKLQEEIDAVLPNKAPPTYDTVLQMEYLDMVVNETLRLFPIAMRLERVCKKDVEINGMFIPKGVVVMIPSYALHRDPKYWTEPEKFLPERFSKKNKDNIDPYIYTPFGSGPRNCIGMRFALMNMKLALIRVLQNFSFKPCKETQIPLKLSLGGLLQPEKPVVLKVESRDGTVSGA
# Method in brief: (§1)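 Fluorogenic assay using 7-benzyloxy-4-(trifluoromethyl)-coumarin as substrate; IC50 reported in micromolar.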
# [3] = biological target: T1, Human immunodeficiency virus type 1 reverse transcriptase; test: Binding affinity to HIV1 wild-type reverse transcriptase by surface plasmon resonance spectroscopy
# [4] = system: Human immunodeficiency virus 1; test: Antiviral activity against HIV1 in human MT4 cells assessed as reduction of viral-induced cytopathic effect in presence of human serum; format: functional, organism-based; conditions: Human immunodeficiency virus 1, MT4
# Method in brief: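 HIV-1-infected MT4 cells incubated with compound in presence of 40% human serum; reduction of viral cytopathic effect measured; EC50 derived.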
# [5] = system: Human immunodeficiency virus 1; test: Antiviral activity against HIV1 with reverse transcriptase G190A mutation in human MT4 cells assessed as reduction of virus-induced cytopathic effect; format: functional, organism-based; conditions: Human immunodeficiency virus 1, MT4
# Method in brief: (§2)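 MT4 cells infected with HIV-1 and incubated with compound in the presence of 10% fetal bovine serum. Read-out is the reduction of virus-induced cytopathic effect. EC50 derived; each value is the mean of at least two independent assays.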
# [6] = system: Human immunodeficiency virus 1; test: Antiviral activity against HIV1 with reverse transcriptase K103N/L100I mutation in human MT4 cells assessed as reduction of virus-induced cytopathic effect; format: functional, organism-based; conditions: Human immunodeficiency virus 1, MT4; method in brief: as §2
# [7] = system: Human immunodeficiency virus 1; test: Antiviral activity against HIV1 with reverse transcriptase K103N/Y181C mutation in human MT4 cells assessed as reduction of virus-induced cytopathic effect; format: functional, organism-based; conditions: Human immunodeficiency virus 1, MT4; method in brief: as §2
# Cytochrome P450 1A2 = biological target: T2, Cytochrome P450 1A2 (Homo sapiens, UniProt P05177); test: Inhibition of CYP1A2; format: ADME; method in brief: as §1
# T2 sequence (P05177 whole entry): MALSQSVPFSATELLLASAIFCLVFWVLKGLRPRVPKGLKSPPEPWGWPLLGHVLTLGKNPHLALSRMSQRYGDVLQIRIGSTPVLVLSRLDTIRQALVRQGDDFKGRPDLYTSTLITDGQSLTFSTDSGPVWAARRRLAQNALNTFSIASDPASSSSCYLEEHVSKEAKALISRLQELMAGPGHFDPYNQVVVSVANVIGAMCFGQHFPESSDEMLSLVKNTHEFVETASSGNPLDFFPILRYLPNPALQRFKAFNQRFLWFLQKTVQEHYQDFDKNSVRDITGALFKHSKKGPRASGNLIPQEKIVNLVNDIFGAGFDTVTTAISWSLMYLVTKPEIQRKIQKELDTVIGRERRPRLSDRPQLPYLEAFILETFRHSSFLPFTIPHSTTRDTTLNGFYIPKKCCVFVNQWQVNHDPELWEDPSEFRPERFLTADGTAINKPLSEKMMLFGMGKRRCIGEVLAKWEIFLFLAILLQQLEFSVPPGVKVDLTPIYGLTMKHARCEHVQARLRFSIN
# Cytochrome P450 2D6 = Cytochrome P450 2D6 (Homo sapiens, UniProt P10635); test: Inhibition of CYP2D6; format: ADME; method in brief: as §1
# Chain of Cytochrome P450 2D6 (P10635 whole entry): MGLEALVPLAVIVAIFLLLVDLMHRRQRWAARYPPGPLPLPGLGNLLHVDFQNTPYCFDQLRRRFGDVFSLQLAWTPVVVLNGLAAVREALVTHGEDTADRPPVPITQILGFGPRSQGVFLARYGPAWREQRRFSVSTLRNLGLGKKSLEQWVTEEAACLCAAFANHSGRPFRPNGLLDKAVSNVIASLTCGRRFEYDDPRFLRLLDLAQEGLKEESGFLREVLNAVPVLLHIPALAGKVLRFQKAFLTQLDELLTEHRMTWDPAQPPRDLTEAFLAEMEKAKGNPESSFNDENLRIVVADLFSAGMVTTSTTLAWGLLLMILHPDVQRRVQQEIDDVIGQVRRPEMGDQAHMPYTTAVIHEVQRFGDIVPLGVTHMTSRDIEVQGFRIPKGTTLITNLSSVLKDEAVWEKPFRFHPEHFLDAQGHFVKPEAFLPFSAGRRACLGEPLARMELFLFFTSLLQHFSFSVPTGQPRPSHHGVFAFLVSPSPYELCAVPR
# Cytochrome P450 2C9 = Cytochrome P450 2C9 (Homo sapiens, UniProt P11712); test: Inhibition of CYP2C9; format: ADME; method in brief: as §1
# Chain of Cytochrome P450 2C9 (P11712 whole entry): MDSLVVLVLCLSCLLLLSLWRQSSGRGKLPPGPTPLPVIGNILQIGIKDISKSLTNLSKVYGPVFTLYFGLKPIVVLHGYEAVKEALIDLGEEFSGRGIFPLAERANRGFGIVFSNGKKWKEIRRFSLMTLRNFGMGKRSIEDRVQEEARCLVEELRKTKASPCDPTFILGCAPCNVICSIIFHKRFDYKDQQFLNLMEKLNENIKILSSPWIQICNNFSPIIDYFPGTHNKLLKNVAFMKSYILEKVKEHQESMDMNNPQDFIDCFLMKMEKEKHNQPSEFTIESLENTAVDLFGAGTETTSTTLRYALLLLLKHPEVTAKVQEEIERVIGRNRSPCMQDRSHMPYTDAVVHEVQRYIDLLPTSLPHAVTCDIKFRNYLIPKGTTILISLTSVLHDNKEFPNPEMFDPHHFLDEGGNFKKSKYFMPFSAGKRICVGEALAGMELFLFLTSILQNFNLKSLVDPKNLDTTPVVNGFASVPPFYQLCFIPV
# Cytochrome P450 2C19 = Cytochrome P450 2C19 (Homo sapiens, UniProt P33261); test: Inhibition of CYP2C19; format: ADME; method in brief: as §1
# Chain of Cytochrome P450 2C19 (P33261 whole entry): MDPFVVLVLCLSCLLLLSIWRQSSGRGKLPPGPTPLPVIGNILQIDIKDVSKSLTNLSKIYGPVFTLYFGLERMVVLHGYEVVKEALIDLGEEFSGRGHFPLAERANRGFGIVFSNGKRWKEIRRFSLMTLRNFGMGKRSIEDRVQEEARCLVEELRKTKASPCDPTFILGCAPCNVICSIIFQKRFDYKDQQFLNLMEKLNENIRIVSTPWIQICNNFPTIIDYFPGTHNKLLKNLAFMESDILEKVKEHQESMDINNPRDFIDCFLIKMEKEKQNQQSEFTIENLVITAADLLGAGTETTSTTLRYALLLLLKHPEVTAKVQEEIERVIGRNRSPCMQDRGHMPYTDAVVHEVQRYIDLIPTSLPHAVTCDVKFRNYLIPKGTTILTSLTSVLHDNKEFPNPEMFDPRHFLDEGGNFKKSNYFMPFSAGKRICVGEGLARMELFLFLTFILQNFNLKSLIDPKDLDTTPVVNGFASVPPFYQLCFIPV
# [8] = Cmax in rat at 5 mg/kg, po; format: ADME, organism-based; design: dose 5 mg/kg, route oral; conditions: in vivo
# Method in brief: (§3)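 Rats dosed orally at 5 mg/kg; plasma Cmax and AUC determined.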
# Rattus norvegicus = test: AUC in rat at 5 mg/kg, po; format: ADME, organism-based, Plasma; design: dose 5 mg/kg, route oral; conditions: in vivo; method in brief: as §3
# [9] = Half life in rat at 2.5 mg/kg, iv; format: ADME, organism-based; design: dose 2.5 mg/kg, route intravenous; conditions: in vivo
# Method in brief: (§4)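 Rats given 2.5 mg/kg intravenously; half-life determined; apparent oral bioavailability calculated relative to oral dosing.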
# [10] = Bioavailability in rat at 2.5 mg/kg, iv; format: ADME, organism-based; conditions: in vivo; method in brief: as §4
# [11] = Cmax in dog at 5 mg/kg, po; format: ADME, organism-based, Canis lupus familiaris; design: dose 5 mg/kg, route oral; conditions: in vivo
# Canis familiaris = test: AUC in dog at 5 mg/kg, po; format: ADME, organism-based, Canis lupus familiaris, Plasma; design: dose 5 mg/kg, route oral; conditions: in vivo
# [12] = Half life in dog at 2.5 mg/kg, iv; format: ADME, organism-based, Canis lupus familiaris; design: dose 2.5 mg/kg, route intravenous; conditions: in vivo
# [13] = Bioavailability in dog at 2.5 mg/kg, iv; format: ADME, organism-based, Canis lupus familiaris; conditions: in vivo
# [14] = biological target: Human immunodeficiency virus type 1 reverse transcriptase (Human immunodeficiency virus 1, UniProt Q72547, Y181C); test: Inhibition of HIV1 reverse transcriptase Y181C mutant by scintillation counting assay
# [15] = system: Human immunodeficiency virus 1; test: Antiviral activity against HIV1 in human MT4 cells assessed as reduction of viral-induced cytopathic effect; format: functional, organism-based; conditions: Human immunodeficiency virus 1, MT4
# [16] = system: Human immunodeficiency virus 1; test: Antiviral activity against HIV1 with reverse transcriptase K103N mutation in human MT4 cells assessed as reduction of virus-induced cytopathic effect; format: functional, organism-based; conditions: Human immunodeficiency virus 1, MT4; method in brief: as §2
# [17] = system: Human immunodeficiency virus 1; test: Antiviral activity against HIV1 with reverse transcriptase Y181C mutation in human MT4 cells assessed as reduction of virus-induced cytopathic effect; format: functional, organism-based; conditions: Human immunodeficiency virus 1, MT4; method in brief: as §2
structure (smiles),measurement,setting,value
O=c1ccc(Cc2ccc(Cl)c(Oc3cccc(Cl)c3)c2)n[nH]1,pIC50,[1],7.00
Cc1cc(Cl)cc(Oc2cccc(Cc3ccc(=O)[nH]n3)c2)c1,pIC50,[1],4.85
Cc1cc(Cc2ccc(Cl)c(Oc3cc(F)cc(C#N)c3)c2F)n[nH]c1=O,pEC50,[2],8.70
same,pIC50,Cytochrome P450 3A4,4.62
same,pKd,[3],8.08
same,pEC50,[4],7.96
same,pEC50,[5],9.00
same,pEC50,[6],8.52
same,pEC50,[7],7.39
same,pIC50,Cytochrome P450 1A2,< 4.30
same,pIC50,Cytochrome P450 2D6,< 4.30
same,pIC50,Cytochrome P450 2C9,5.10
same,pIC50,Cytochrome P450 2C19,4.68
same,Cmax,[8],2300 nM
same,AUC,Rattus norvegicus,22.4 uM.hr/ml
same,half-life,[9],3.8 h
same,bioavailability,[10],61%
same,Cmax,[11],1470 nM
same,AUC,Canis familiaris,8.8 uM.hr/ml
same,half-life,[12],6.4 h
same,bioavailability,[13],34%
Cc1cc(Cc2ccc(Cl)c(Oc3ccccc3)c2)n[nH]c1=O,pIC50,[1],6.44
same,pIC50,[2],6.04
same,pIC50,[14],5.67
COc1cc(C#N)cc(Oc2c(Cl)ccc(Cc3cc(C)c(=O)[nH]n3)c2F)c1,pEC50,[4],7.82
same,pEC50,[5],9.00
same,pEC50,[6],8.70
same,pEC50,[7],7.51
Cc1cc(Cc2ccc(Cl)c(Oc3cc(C#N)cc(C#N)c3)c2F)n[nH]c1=O,pEC50,[2],8.70
same,pEC50,[4],8.15
same,pEC50,[5],9.00
same,pEC50,[7],7.72
O=c1ccc(Cc2ccc(Cl)c(Oc3ccccc3)c2)n[nH]1,pIC50,[1],6.28
same,pIC50,[2],5.47
same,pIC50,[14],5.26
O=c1ccc(Cc2cc(Cc3cccc(Cl)c3)c3occc3c2)n[nH]1,pIC50,[1],5.41
same,pIC50,Cytochrome P450 3A4,6.74
Cc1cc(Cc2ccc(Cl)c(Oc3ccccc3)c2F)n[nH]c1=O,pIC50,[1],7.70
same,pIC50,[2],7.30
same,pIC50,[14],6.68
O=C(c1cccc(Cl)c1)c1cc(Cc2ccc(=O)[nH]n2)cc2ccoc12,pIC50,[1],5.09
same,pIC50,Cytochrome P450 3A4,6.22
"O=C1Nc2ccc(Cl)cc2C(C#CC2CC2)(C(F)(F)F)O1 (single isomer, unassigned) [EFAVIRENZ]",pEC50,[4],7.72
same,pEC50,[5],8.22
same,pEC50,[6],< 6.30
same,pEC50,[7],7.08
O=c1ccc(Cc2cccc(Oc3cccc(Cl)c3)c2)n[nH]1,pIC50,[1],4.68
O=C(c1ccc(Cl)cc1)c1cc(Cc2ccc(=O)[nH]n2)cc2ccoc12,pIC50,[1],6.40
same,pIC50,[2],6.59
same,pIC50,[14],6.44
same,pEC50,[15],7.10
same,pEC50,[16],7.15
same,pEC50,[17],6.68
Cc1ccc(Cc2ccc(=O)[nH]n2)cc1Oc1cccc(Cl)c1,pIC50,[1],6.19
O=c1ccc(Cc2cc(Oc3cccc(Cl)c3)c3occc3c2)n[nH]1,pIC50,[1],6.00
same,pIC50,Cytochrome P450 3A4,6.39
O=c1ccc(Cc2ccc(Cl)c(Oc3ccccc3)c2F)n[nH]1,pIC50,[1],7.00
same,pIC50,[2],6.37
same,pIC50,[14],6.30
